Measured values as given in ChEMBL document CHEMBL4732024, “Second-generation tricyclic pyrimido-pyrrolo-oxazine mTOR inhibitor with predicted blood-brain barrier permeability” (RSC Med Chem, 2021).

Legend:
mTORC1 = mTORC1 (Homo sapiens, UniProt P42345); test: Inhibition of mTORC1 in human A2058 cells assessed as reduction in S6 ribosomal protein phosphorylation at Ser235/236 residues incubated for 1 hr by Western blot analysis; format: cell-based
Procedure, shortened: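 A2058 melanoma cells; phospho-S6 (Ser235/236) used as the mTORC1 readout. IC50 from a 7-point 1:2 serial dilution, each concentration in triplicate. Reported as mean ± SD.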

[1] = target: Phosphatidylinositol 4,5-bisphosphate 3-kinase catalytic subunit alpha isoform (Homo sapiens, UniProt P42336); test: Inhibition of alexa fluor 647-labeled kinase tracer 314 binding to recombinant N-terminal His6-tagged p110alpha (unknown origin) by TR-FRET assay
Phosphatidylinositol 4,5-bisphosphate 3-kinase catalytic subunit alpha isoform, sequence (P42336 whole entry, canonical isoform): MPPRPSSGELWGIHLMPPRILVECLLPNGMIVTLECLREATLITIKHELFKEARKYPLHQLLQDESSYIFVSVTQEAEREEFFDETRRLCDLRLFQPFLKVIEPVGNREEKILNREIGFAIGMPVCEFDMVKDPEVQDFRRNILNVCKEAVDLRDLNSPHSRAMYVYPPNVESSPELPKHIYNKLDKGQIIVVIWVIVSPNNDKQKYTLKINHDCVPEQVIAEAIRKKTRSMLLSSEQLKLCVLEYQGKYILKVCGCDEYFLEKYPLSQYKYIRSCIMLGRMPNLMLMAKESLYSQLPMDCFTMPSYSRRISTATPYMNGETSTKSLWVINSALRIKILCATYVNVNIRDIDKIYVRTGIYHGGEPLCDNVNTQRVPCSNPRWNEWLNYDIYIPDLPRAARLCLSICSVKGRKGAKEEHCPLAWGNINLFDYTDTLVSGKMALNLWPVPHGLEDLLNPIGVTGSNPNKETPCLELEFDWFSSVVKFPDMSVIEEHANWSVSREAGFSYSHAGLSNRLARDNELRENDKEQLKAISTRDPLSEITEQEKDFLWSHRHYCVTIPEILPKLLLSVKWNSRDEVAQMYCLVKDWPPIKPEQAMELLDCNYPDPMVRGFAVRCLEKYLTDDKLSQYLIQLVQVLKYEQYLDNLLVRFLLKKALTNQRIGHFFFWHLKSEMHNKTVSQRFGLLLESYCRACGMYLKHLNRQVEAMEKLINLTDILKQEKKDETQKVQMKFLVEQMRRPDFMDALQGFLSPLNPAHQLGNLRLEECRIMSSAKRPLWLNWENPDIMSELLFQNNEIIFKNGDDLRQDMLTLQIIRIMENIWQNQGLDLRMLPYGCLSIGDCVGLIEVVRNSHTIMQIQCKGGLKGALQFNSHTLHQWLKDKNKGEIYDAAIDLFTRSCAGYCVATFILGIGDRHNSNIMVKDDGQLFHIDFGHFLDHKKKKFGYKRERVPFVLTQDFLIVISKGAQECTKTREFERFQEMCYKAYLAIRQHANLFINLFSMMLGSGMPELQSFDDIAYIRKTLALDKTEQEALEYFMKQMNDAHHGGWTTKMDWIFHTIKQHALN
Procedure, shortened: (§1)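 LanthaScreen TR-FRET displacement of tracer from the ATP-binding site of recombinant kinase. 10-point 1:4 serial dilution with each concentration in duplicate. IC50 converted to Ki using a factor of 2.05 for mTOR and 9.84 for p110α. Reported as mean ± SD.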

[2] = Inhibition of mTORC2 in human A2058 cells assessed as reduction in PKB phosphorylation at S473 residue incubated for 1 hr by Western blot analysis; format: cell-based; conditions: A2058, 1 h
Procedure, shortened: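 A2058 melanoma cells were used. mTORC1 activity was read as phospho-S6 ribosomal protein (Ser235/236), and mTORC2 activity as phospho-PKB/Akt (Ser473). IC50 came from a 7-point 1:2 serial dilution, with each concentration measured in triplicate. Data are reported as mean ± SD.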

[3] = target: Serine/threonine-protein kinase mTOR (Homo sapiens, UniProt P42345); test: Inhibition of alexa fluor 647-labeled kinase tracer 314 binding to recombinant N-terminal GST-fused mTOR (1360 to 2549 residues) (unknown origin) by TR-FRET assay; procedure, shortened: as §1
MDR1 (P-gp, ABCB1) [4] = target: T1, MDR1 (P-gp, ABCB1) (Homo sapiens, UniProt P08183); test: Substrate activity at human MDR1 expressed in MDCK cells assessed as apparent permeability at 1 uM by UPLS-MS/MS analysis; format: ADME, cell-based
T1 sequence (P08183 whole entry): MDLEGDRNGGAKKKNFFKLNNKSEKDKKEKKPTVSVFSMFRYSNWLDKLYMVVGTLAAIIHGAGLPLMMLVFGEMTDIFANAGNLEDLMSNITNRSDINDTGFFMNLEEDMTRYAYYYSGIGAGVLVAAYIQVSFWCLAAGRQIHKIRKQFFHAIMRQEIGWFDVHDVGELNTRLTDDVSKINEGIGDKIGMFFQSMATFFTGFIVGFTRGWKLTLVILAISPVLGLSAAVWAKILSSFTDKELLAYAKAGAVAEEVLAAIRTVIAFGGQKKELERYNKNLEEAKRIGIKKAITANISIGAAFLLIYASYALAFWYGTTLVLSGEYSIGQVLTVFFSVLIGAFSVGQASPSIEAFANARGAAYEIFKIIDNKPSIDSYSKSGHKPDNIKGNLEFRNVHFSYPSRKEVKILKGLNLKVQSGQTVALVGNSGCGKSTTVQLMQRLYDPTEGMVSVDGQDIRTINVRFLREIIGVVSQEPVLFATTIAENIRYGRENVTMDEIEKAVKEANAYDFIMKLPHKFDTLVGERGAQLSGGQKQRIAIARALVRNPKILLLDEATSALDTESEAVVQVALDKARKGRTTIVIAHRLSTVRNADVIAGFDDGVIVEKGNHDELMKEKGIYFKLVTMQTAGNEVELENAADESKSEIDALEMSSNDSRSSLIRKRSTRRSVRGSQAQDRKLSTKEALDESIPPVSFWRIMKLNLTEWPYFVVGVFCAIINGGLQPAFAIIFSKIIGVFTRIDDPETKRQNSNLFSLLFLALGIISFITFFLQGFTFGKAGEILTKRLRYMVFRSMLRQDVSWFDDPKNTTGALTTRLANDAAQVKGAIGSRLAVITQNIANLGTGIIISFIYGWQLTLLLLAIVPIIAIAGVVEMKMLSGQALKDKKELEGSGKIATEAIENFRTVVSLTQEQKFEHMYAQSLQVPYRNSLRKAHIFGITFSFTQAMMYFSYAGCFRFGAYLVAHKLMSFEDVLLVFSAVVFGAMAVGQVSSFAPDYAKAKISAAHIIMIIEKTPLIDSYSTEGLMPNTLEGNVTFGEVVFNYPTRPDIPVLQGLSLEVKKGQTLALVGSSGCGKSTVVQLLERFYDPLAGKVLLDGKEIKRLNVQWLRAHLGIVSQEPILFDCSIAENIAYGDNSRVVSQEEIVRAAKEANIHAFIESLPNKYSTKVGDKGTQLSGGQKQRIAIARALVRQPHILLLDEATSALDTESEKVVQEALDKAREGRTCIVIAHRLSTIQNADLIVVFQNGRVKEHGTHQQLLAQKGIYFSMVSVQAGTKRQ
Procedure, shortened: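 TransWell assay in CRISPR-Cas9 MDCK cells expressing human MDR1 with endogenous canine MDR1 knocked out (MDCK-hMDR1^cMDR1-ko), grown on filters; apparent permeability measured apical to basolateral.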

MDR1 (P-gp, ABCB1) [5] = target: T1, MDR1 (P-gp, ABCB1); test: Substrate activity at human MDR1 expressed in MDCK cells assessed as efflux ratio of apparent permeability across basolateral to apical side over apical to basolateral side at 1 uM by UPLS-MS/MS analysis; format: ADME, cell-based
CYP1A2 = target: T2, CYP1A2 (Homo sapiens, UniProt P05177); test: (§2) Stability of compound assessed as recombinant human CYP1A2 expressed in baculovirus infected insect cells mediated compound metabolism by measuring parent compound remaining at 1 uM preincubated with NADP+ regenerating system for 10 mins followed by enzyme addition and measured after 60 mins by LC-MS analysis; format: ADME; conditions: time 70 min, read-out: Stabilty
T2 sequence (P05177 whole entry): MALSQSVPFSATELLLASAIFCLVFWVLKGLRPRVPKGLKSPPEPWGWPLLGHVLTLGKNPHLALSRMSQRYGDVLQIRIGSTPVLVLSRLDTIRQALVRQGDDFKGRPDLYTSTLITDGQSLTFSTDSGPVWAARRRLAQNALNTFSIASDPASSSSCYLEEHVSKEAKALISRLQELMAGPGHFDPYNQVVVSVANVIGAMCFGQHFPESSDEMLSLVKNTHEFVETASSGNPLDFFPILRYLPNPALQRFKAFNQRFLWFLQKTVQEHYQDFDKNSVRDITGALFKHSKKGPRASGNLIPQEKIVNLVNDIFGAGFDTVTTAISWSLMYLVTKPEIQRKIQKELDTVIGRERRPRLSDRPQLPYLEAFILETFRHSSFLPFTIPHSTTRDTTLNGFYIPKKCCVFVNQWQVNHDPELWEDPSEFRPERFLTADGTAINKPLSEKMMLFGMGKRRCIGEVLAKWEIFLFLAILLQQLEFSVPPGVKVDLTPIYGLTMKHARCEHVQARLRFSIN
Procedure, shortened: (§3)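 Individual human recombinant CYP isoenzymes; percentage of parent compound remaining after 60 min incubation.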

CYP1A1 = target: T3, CYP1A1 (Homo sapiens, UniProt P04798); test: as §2, with “CYP1A1” for “CYP1A2”; format: ADME; conditions: time 70 min, read-out: Stabilty; procedure, shortened: as §3
T3 sequence (P04798 whole entry): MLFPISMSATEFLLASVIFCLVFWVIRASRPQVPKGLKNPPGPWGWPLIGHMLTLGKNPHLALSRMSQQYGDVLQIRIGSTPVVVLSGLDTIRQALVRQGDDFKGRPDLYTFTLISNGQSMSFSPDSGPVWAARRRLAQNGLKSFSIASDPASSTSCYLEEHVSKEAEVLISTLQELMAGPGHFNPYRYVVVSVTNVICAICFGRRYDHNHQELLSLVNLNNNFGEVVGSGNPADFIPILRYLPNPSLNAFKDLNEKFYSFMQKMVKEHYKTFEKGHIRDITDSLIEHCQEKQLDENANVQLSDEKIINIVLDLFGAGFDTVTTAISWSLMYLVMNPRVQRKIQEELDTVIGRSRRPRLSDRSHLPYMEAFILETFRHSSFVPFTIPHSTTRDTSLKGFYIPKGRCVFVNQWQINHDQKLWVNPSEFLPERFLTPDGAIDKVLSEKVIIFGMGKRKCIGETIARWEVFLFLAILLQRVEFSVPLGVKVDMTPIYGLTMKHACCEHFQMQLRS

| SMILES | IC50 (mTORC1) [nM] | Ki [1] [nM] | IC50 [2] [nM] | Ki [3] [nM] | Papp A→B at 1 µM (MDR1 (P-gp, ABCB1) [4]) [×10⁻⁶ cm/s] | efflux ratio at 1 µM (MDR1 (P-gp, ABCB1) [5]) | remaining at 1 h, 1 µM (CYP1A2) [%] | remaining at 1 h, 1 µM (CYP1A1) [%] |
| --- | --- | --- | --- | --- | --- | --- | --- | --- |
| C[C@@H]1COCCN1c1nc(-c2cnc(N)cc2C(F)F)nc2c1C[C@@H]1COCCN21 | 67 | 232 | 253 | 12 |  |  |  |  |
| C[C@@H]1COCCN1c1nc(-c2cnc(N)cn2)nc2c1C[C@@H]1COCCN21 |  |  |  |  | < 60 | > 20 |  |  |
| C[C@@H]1COCCN1c1nc(-c2nnc(N)s2)nc2c1C[C@@H]1COCCN21 | 80 | 1550 | 135 | 8.2 | < 60 | > 20 |  |  |
| C[C@@H]1COCCN1c1nc(-c2cnc(N)s2)nc2c1C[C@@H]1COCCN21 | 102 | 2490 | 157 | 15 | < 60 | > 20 | 87 | 48 |
| C[C@@H]1COCCN1c1nc(-c2cnc(N)cc2C(F)(F)F)nc2c1C[C@@H]1COCCN21 | 776 | 272 | 1090 | 118 |  |  |  |  |
| C[C@@H]1COCCN1c1nc(-c2cnc(N)c(C(F)(F)F)c2)nc2c1C[C@@H]1COCCN21 | 348 | > 20000 | 549 | 33 |  |  |  |  |
| C[C@@H]1COCCN1c1nc(-c2cnc(N)nc2C(F)F)nc2c1C[C@@H]1COCCN21 | 119 | 17 |  | 34 |  |  |  |  |
| C[C@@H]1COCCN1c1nc(-c2nc(N)ns2)nc2c1C[C@@H]1COCCN21 | 261 | 806 | 512 | 58 |  |  |  |  |
| C[C@@H]1COCCN1c1nc(-c2cnc(N)nc2C(F)(F)F)nc2c1C[C@@H]1COCCN21 | 694 | 55 | 446 | 249 |  |  |  |  |
| C[C@@H]1COCCN1c1nc(-c2ccc(N)nn2)nc2c1C[C@@H]1COCCN21 | 84 | 847 | 162 | 11 |  |  |  |  |
